Experimental data published in ChEMBL document CHEMBL5678799 (Biochem J, 2009).
Active and inactive are the calls of the source. No cut-off for these calls is given here.

Tests used:
[1] = target: Dual specificity tyrosine-phosphorylation-regulated kinase 1A (Homo sapiens) (UniProt Q13627); test: Inhibition of recombinant human N-terminal GST-tagged DYRK1A (1 to 502 residues) expressed in Escherichia coli assessed as remaining activity at 1 uM using KKISGRLSPIMTEQ as substrate incubated for 30 mins in presence of [gamma-33P]ATP by filter binding method relative to control
How it was run: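 Run robotically for 30 min at 21 °C under linear conditions. Compound at 1 or 10 µM. Percentage activity remaining versus control without compound, triplicate mean ± S.D.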

[2] = target: Mitogen-activated protein kinase 3 (Homo sapiens) (UniProt P27361); test: Inhibition of recombinant human N-terminal GST-tagged ERK1 (2 to 379 residues) expressed in Escherichia coli assessed as remaining activity at 1 uM using MBP as substrate incubated for 30 mins in presence of [gamma-33P]ATP by filter binding method relative to control
How it was run: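 Kinase panel run robotically at 21 °C for 30 min, linear in time and enzyme. […] Compound tested at 1 or 10 µM. Activity given as percentage of incubations without compound, mean of triplicates ± S.D.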

[3] = target: Fibroblast growth factor receptor 1 (Homo sapiens) (UniProt P11362); test: Inhibition of recombinant human N-terminal His6-tagged FGFR1 (400 to 820 residues) expressed in baculovirus infected Sf21 cells assessed as remaining activity at 1 uM using Poly(Glu,Tyr) as substrate incubated for 30 mins in presence of [gamma-33P]ATP by filter binding method relative to control
How it was run: (§1)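 Panel assays were run for 30 min at 21 °C, within the linear range for time and enzyme. […] Results are percent activity remaining relative to compound-free control, averaged from triplicate ± S.D.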

[4] = target: Insulin receptor (Homo sapiens) (UniProt P06213); test: Inhibition of recombinant human N-terminal His6-tagged IR (1001 to 1382 residues) expressed in baculovirus infected Sf21 cells assessed as remaining activity at 1 uM using KKSRGDYMTMQIG as substrate incubated for 30 mins in presence of [gamma-33P]ATP by filter binding method relative to control; how it was run: as §1
[5] = target: Serine/threonine-protein kinase Nek2 (Homo sapiens) (UniProt P51955); test: Inhibition of recombinant human N-terminal His6-tagged NEK2A (1 to 445 residues) expressed in baculovirus infected Sf21 cells assessed as remaining activity at 1 uM using RFRRSRRMI as substrate incubated for 30 mins in presence of [gamma-33P]ATP by filter binding method relative to control
[6] = target: MAP kinase-activated protein kinase 5 (Homo sapiens) (UniProt Q8IW41); test: Inhibition of recombinant human His6-tagged PRAK (1 to 471 residues) expressed in baculovirus infected Sf21 cells assessed as remaining activity at 1 uM using phosphorylase b peptide as substrate incubated for 30 mins in presence of [gamma-33P]ATP by filter binding method relative to control
How it was run: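 Robotic radiometric panel assay, 30 min at room temperature (21 °C), with 10 mM magnesium acetate. […] Compound at 1 or 10 µM. Residual activity expressed relative to compound-free control; triplicate average ± S.D.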

[7] = target: Mitogen-activated protein kinase 12 (Homo sapiens) (UniProt P53778); test: Inhibition of recombinant human N-terminal GST-tagged P38gamma (1 to 367 residues) expressed in Escherichia coli assessed as remaining activity at 10 uM using MBP as substrate incubated for 30 mins in presence of [gamma-33P]ATP by filter binding method relative to control
How it was run: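 Radiometric kinase panel run robotically at room temperature (21 °C) for 30 min, linear in time and enzyme. […] Activity is expressed as percent of control without compound, from triplicate determinations ± S.D.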

MEF [8] = test: Inhibition of mTORC2 in serum starved MEF cells assessed as reduction IGF1-stimulated AKT phosphorylation at Thr308 residue at 100 to 1000 nM incubated for 20 mins by immunoblot analysis; type: cell-based; conditions: Mus musculus, dose 100-1000 nM
How it was run: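 Serum withdrawn 16 h. Inhibitor or vehicle given 30 min before stimulation with 50 ng/ml IGF-1 for 20 min. Lysed in Tris lysis buffer and immunoblotted for Akt Thr308 phosphorylation with ECL detection. Applies to HEK-293 and to wild-type, Rictor, Sin1 or mLST8 knockout MEFs. Three independent experiments.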

MEF [9] = test: Inhibition of mTORC2 in MEF cells assessed as reduction in NDRG1 phosphorylation incubated ay 1 uM for 30 mins by immunoblot analysis; type: cell-based; conditions: Mus musculus
How it was run: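 Cells (MEFs, wild-type or knockout, or HeLa) kept in 10% serum, then exposed 30 min to inhibitor or vehicle at the stated level. Washed twice in ice-cold PBS and lysed in Tris lysis buffer with CHAPS, phosphatase and protease inhibitors. Lysates cleared at 18000 g and immunoblotted with phospho-specific antibodies and ECL detection. Blots are representative of three experiments.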

[10] = target: Mitogen-activated protein kinase; ERK1/ERK2 (Homo sapiens) (UniProt P27361+P28482); test: Inhibition of ERK1/2 in serum starved/PMA-stimulated HEK293 cells assessed as reduction in RSK activity at 1 uM using crosstide as substrate incubated for 30 mins in presence of [32P]-ATP by liquid-scintillation counting method; type: cell-based
MEF [11] = test: Induction of cell cycle arrest in MEF cells assessed as accumulation at G2 phase at 3 uM incubated for 1 to 3 days by propidium iodide staining based flow cytometric analysis (reference value: 15.4 +/- 2.04%); type: toxicity; conditions: mouse, time 1-3 day
MEF [12] = test: Induction of cell cycle arrest in MEF cells assessed as accumulation at S phase at 3 uM incubated for 1 to 3 days by propidium iodide staining based flow cytometric analysis (reference value: 61.5 +/- 0.78%); type: toxicity; conditions: mouse, time 1-3 day
mTORC1 (Homo sapiens) [13] = target: T1, mTORC1 (Homo sapiens) (UniProt P42345+Q8N122+Q9BVC4); conditions: HEK293, dose 30.0 nM, time 30.0 min
mTORC1 (Homo sapiens) [14] = target: T1, mTORC1 (Homo sapiens); conditions: HEK293, dose 30-1000 nM, time 30.0 min
mTORC1 (Homo sapiens) [15] = target: T1, mTORC1 (Homo sapiens); conditions: HEK293, dose 30-1000 nM, time 30.0 min; remark: listed apart in the source
mTORC2 (Homo sapiens) [16] = target: T2, mTORC2 (Homo sapiens) (UniProt P42345+Q6R327+Q9BVC4+Q9BPZ7); conditions: HEK293, dose 30-1000 nM, time 30.0 min
mTORC2 (Homo sapiens) [17] = target: T2, mTORC2 (Homo sapiens); conditions: HEK293, dose 30-100 nM, time 30.0 min
mTORC2 (Homo sapiens) [18] = target: T2, mTORC2 (Homo sapiens); conditions: HEK293, dose 30-1000 nM, time 30.0 min; remark: listed apart in the source
mTORC2 (Homo sapiens) [19] = target: T2, mTORC2 (Homo sapiens); conditions: HEK293, dose 30-1000 nM, time 30.0 min; remark: listed apart in the source

Chain of Insulin receptor (Homo sapiens) (P06213 28-758 limits assumed): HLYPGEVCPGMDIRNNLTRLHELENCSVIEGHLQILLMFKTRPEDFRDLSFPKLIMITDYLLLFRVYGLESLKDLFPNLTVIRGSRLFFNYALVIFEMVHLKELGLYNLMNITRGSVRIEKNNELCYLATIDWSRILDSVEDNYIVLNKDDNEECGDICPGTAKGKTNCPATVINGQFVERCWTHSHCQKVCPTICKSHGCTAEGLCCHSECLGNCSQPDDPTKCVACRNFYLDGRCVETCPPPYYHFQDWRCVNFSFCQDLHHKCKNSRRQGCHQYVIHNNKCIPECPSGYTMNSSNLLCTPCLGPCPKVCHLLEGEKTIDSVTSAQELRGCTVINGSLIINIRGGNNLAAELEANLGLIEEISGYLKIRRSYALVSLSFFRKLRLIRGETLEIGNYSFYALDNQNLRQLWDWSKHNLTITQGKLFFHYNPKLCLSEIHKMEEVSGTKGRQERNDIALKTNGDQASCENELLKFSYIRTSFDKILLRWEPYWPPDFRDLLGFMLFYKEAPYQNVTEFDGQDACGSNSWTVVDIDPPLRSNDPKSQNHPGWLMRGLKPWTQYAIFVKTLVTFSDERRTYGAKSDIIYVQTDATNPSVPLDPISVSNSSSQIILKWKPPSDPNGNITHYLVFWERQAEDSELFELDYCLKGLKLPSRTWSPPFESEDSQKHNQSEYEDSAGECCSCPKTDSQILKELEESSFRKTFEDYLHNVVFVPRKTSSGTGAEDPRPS
Chain of Insulin receptor (Homo sapiens) (P06213 763-1382 limits assumed): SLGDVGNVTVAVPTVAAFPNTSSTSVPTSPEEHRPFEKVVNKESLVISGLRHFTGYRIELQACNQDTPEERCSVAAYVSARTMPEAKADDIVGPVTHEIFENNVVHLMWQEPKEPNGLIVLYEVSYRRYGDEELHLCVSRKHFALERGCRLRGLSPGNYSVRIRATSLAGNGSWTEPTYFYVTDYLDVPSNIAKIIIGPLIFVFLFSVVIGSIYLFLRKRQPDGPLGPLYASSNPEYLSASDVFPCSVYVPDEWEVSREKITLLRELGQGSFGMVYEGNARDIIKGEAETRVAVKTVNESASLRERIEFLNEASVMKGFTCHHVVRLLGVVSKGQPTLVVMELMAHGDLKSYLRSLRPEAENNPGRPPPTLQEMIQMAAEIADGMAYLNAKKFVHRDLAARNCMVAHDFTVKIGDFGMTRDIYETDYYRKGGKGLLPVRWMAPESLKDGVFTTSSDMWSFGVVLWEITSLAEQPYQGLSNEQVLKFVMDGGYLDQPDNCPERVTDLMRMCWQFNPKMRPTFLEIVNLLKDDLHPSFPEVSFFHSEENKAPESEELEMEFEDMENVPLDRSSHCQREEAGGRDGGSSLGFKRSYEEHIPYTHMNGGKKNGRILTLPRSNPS
Chain of Mitogen-activated protein kinase 3 (Homo sapiens) (P27361 whole entry, the tested form may be a part): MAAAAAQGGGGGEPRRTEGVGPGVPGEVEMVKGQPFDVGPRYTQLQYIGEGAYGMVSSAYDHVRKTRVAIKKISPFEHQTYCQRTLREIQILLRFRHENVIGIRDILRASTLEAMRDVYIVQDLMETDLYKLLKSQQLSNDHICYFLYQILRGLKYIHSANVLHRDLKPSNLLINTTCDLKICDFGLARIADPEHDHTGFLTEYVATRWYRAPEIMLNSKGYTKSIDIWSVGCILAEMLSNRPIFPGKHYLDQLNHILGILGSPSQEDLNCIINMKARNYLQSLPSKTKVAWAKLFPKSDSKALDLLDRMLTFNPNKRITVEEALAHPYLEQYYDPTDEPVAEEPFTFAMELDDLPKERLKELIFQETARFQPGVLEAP
Chain of Mitogen-activated protein kinase; ERK1/ERK2 (Homo sapiens) (P27361 whole entry, looked up): as the sequence (P27361 whole entry, the tested form may be a part) above
Chain of Mitogen-activated protein kinase; ERK1/ERK2 (Homo sapiens) (P28482 whole entry, looked up): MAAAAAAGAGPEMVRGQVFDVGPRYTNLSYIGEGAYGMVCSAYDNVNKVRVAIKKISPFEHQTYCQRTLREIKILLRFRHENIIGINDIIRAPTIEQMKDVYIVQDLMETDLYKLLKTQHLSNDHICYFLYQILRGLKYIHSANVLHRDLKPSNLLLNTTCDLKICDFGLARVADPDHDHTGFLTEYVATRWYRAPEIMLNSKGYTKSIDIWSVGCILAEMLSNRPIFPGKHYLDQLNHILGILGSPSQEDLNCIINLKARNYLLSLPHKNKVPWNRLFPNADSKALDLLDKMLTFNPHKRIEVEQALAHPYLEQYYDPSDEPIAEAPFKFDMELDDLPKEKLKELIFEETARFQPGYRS
Chain of Serine/threonine-protein kinase Nek2 (Homo sapiens) (P51955 whole entry, the tested form may be a part): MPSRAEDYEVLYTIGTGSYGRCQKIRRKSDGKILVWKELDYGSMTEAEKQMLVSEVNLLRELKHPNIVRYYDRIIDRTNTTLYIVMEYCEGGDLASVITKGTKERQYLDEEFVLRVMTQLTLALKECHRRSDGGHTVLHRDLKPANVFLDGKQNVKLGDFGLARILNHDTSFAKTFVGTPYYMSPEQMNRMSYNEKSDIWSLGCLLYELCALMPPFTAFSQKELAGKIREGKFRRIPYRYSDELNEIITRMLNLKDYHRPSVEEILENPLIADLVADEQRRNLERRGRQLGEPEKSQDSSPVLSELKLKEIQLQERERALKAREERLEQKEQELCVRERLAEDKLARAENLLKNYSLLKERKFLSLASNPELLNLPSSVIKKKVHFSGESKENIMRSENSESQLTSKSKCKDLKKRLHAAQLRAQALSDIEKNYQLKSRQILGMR
Chain of MAP kinase-activated protein kinase 5 (Homo sapiens) (Q8IW41 whole entry, the tested form may be a part): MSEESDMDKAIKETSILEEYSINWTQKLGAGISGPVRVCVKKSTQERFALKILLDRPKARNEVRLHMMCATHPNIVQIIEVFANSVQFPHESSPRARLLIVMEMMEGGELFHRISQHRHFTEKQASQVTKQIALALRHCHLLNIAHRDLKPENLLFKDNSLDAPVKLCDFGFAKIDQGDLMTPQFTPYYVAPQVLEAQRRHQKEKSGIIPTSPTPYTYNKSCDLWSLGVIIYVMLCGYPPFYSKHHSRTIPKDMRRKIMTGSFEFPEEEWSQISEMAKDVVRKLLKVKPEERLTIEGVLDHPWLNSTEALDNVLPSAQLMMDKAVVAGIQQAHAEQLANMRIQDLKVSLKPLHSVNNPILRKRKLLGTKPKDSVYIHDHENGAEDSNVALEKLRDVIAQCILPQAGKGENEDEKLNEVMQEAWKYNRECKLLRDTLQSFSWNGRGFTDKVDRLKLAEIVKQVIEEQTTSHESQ
Chain of Mitogen-activated protein kinase 12 (Homo sapiens) (P53778 whole entry, the tested form may be a part): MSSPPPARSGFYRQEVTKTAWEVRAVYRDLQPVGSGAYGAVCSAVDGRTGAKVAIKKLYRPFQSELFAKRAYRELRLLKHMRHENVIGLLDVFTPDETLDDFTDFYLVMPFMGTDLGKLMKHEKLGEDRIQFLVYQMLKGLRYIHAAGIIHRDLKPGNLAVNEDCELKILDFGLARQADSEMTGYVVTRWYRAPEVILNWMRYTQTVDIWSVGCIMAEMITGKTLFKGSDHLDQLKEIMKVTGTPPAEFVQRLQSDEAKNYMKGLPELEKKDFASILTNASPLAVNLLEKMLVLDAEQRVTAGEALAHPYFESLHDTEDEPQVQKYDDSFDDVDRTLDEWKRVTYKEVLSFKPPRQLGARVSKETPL
Chain of Fibroblast growth factor receptor 1 (Homo sapiens) (P11362 22-822 limits assumed): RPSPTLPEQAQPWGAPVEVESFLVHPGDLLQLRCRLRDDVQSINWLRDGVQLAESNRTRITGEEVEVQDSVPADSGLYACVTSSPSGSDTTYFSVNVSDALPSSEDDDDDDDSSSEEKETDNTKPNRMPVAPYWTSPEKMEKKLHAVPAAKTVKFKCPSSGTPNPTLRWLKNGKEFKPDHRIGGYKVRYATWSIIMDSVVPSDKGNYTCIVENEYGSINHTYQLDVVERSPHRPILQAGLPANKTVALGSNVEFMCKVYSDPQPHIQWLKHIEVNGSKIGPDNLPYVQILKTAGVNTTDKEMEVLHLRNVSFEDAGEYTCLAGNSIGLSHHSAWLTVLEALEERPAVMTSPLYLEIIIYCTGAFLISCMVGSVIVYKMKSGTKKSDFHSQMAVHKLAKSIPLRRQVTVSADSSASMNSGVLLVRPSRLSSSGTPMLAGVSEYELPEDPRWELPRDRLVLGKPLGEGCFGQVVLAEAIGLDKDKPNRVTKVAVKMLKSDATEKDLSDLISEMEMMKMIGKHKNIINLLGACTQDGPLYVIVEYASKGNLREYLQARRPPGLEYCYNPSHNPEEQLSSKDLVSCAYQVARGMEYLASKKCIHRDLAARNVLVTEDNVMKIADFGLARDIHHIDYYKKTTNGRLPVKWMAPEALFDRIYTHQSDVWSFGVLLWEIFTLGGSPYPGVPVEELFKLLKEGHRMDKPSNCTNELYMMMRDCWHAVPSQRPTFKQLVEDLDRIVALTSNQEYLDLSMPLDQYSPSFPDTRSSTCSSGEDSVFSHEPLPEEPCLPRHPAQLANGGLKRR

COc1ccc(-c2ccc3c(N4CCOCC4)nc(N4C[C@@H](C)O[C@@H](C)C4)nc3n2)cc1CO [Ku-0063794]
Activity [1]: 94% | Activity [2]: 102% | Activity [3]: 102% | Activity [4]: 81% | Activity [5]: 92% | Activity [6]: 67% | Activity [7]: 91% | inhibition (MEF [8]): Active | inhibition (MEF [9]): Active | inhibition [10]: inactive | Activity (MEF [11]): 9.4% | Activity (MEF [12]): 46.9% | inhibition (mTORC1 (Homo sapiens) [13]): Active | inhibition (mTORC1 (Homo sapiens) [14]): Dose-Dependent Effect | inhibition (mTORC1 (Homo sapiens) [15]): Dose-Dependent Effect | inhibition (mTORC2 (Homo sapiens) [16]): Dose-Dependent Effect | inhibition (mTORC2 (Homo sapiens) [17]): Active | inhibition (mTORC2 (Homo sapiens) [18]): Dose-Dependent Effect | inhibition (mTORC2 (Homo sapiens) [19]): Dose-Dependent Effect
